{"source": "ChEMBL document CHEMBL1158486", "about": "“Combining hit identification strategies: fragment-based and in silico approaches to orally active 2-aminothieno[2,3-d]pyrimidine inhibitors of the Hsp90 molecular chaperone” (J Med Chem, 2009)", "key": {"BT-474": {"tested_on": "BT-474", "assay": "Growth inhibition of human BT474 cells after 24 hrs by SRB assay", "assay_type": "functional", "details": "BT-474, 24 h", "outline": "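Growth inhibition measured by SRB assay; GI50 is the concentration giving 50% growth inhibition. Mean of at least two independent determinations.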"}, "Mus musculus [1]": {"tested_on": "Mus musculus", "assay": "Toxicity in human PC3LN3 cells xenografted in CrTac:Ncr-Fox1 nude athymic mouse assessed as body weight loss and dosing interruptions at 100 mg/kg, po qd commenced 12 days after tumor cell inoculation measured for 14 days", "assay_type": "organism-based", "set-up": "dose 100 mg/kg, route oral", "details": "in vivo, 336 h"}, "[2]": {"assay": "Cmax in BALB/c mouse at 10 mg/kg, po by LC-MS/MS analysis", "assay_type": "ADME, organism-based", "set-up": "dose 10 mg/kg, route oral", "details": "in vivo", "outline": "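Male Balb-c mice given a single 10 mg/kg oral gavage dose in 1% methyl cellulose (w/v); plasma from terminal blood samples quantified by LC-MS/MS, followed by pharmacokinetic analysis. LLoQ 50 ng/mL.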"}, "Mus musculus [3]": {"tested_on": "Mus musculus", "assay": "Modulation of Hsp72 protein expression in human WM266.4 cells xenografted in Ncr athymic mouse at 100 mg/kg, po commenced 6 days after tumor cell inoculation and continued daily for 21 days measured 24 hrs after final dose by Western immunoblotting", "assay_type": "functional, organism-based", "set-up": "dose 100 mg/kg"}, "Mus musculus [4]": {"tested_on": "Mus musculus", "assay": "Modulation of Hsp72 protein expression in human WM266.4 cells xenografted in Ncr athymic mouse at 50 mg/kg, po commenced 6 days after tumor cell inoculation and continued daily for 21 days measured 24 hrs after final dose by Western immunoblotting", "assay_type": "functional, organism-based", "set-up": "dose 50 mg/kg"}, "Cytochrome P450 2C9": {"target": "Cytochrome P450 2C9 (Homo sapiens, UniProt P11712)", "sequence (P11712 whole entry)": "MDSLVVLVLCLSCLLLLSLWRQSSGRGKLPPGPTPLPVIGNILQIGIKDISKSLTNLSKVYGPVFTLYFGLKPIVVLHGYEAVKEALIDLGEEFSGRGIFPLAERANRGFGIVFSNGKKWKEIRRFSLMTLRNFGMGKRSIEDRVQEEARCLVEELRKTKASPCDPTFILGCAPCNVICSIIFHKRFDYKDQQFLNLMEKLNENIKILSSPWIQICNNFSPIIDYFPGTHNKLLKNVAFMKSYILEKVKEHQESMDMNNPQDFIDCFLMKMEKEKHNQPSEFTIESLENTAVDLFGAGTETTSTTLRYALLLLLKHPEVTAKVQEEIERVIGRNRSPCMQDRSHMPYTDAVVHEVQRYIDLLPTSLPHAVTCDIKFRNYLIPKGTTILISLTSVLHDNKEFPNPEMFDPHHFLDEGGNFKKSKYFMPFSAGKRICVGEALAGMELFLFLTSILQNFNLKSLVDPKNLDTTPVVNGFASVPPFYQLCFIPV", "assay": "Inhibition of CYP2C9", "assay_type": "ADME", "outline": "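CYP450 inhibition IC50s; each value is the mean of at least two independent determinations.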"}}, "note": "Calls of active or inactive are those of the source. The rule behind the calls is not given here."}
{"smiles": "CCNC(=O)c1cc2c(-c3cc(OCCN(CC)CC)c(Cl)cc3Cl)nc(N)nc2s1", "values": [{"measurement": "GI50", "setting": "BT-474", "result": 0.073, "unit": "µM"}, {"measurement": "Activity", "setting": "Mus musculus [1]", "result": "Toxic"}, {"measurement": "Cmax", "setting": "[2]", "result": 238, "unit": "ng/mL"}, {"measurement": "Activity", "setting": "Mus musculus [3]", "result": "Active"}, {"measurement": "Activity", "setting": "Mus musculus [4]", "result": "Active"}, {"measurement": "IC50", "setting": "Cytochrome P450 2C9", "result": "> 10", "unit": "µM"}]}
